We go through 19 compounds from ChEMBL document CHEMBL4814004, “Design and synthesis of quinoline-pyrimidine inspired hybrids as potential plasmodial inhibitors” (Eur J Med Chem, 2021).

The subject of one data set is Plasmodium falciparum. Put plainly: Antiplasmodial activity against chloroquine-sensitive Plasmodium falciparum NF54 infected in erythrocytes assessed as reduction in parasite growth incubated for 48 hrs by lactate dehydrogenase assay. It is filed as functional, organism-based. The conditions noted are these: NF54, Erythrocyte. Summed up: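 P. falciparum NF54 cultured in supplemented RPMI-1640 at 37 °C under 5% CO₂/3% O₂/92% N₂. Rings synchronised with 5% D-sorbitol and set to 2% parasitaemia, 2% haematocrit. Serial dilutions added after a 24 h incubation, then a further 48 h incubation. Quinine as positive control. pLDH read-out with tetrazolium-phenazine ethosulphate, 40 min at 37 °C, A620. IC50 from log sigmoid dose-response curves, triplicate.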

Another data set relates to HEK293. Put plainly: Cytotoxicity against human HEK293 cells incubated for 48 hrs by MTT assay. The following applies: HEK293, 48 h. It is filed as cell-based. In short, it runs like this: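 HEK-293 monolayers grown in DMEM with 10% FBS and penicillin/streptomycin at 37 °C, 5% CO₂. Cells at 10 000/well exposed 48 h to serial dilutions with final DMSO under 1%. Camptothecin as positive control. MTT (5 mg/ml in PBS pH 7.3) added for 2 h, formazan dissolved in DMSO, read at A540 with 690 nm reference. IC50 from % viability, triplicate.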

A short description of data set [1]: Selectivity index, ratio of IC50 for human HEK293 cells to IC50 for Plasmodium falciparum NF54. It is filed as toxicity. The following applies: read-out: Ratio IC50.
Data set [2] can be described thus: Binding affinity to recombinant Plasmodium falciparum HSP70-1 expressed in Escherichia coli assessed as dissociation rate constant by SPR analysis. Summed up:
(§1)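 MP-SPR at 25 °C in PBS-Tween 20 with 20 mM EDTA, pH 7.4. Analyte at 0, 1.25, 2.5, 5 and 10 nM, injected three times. Association 3 min, dissociation 10 min. Double-referenced, global 1:1 Langmuir fit.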

Data set [3] is described as follows: Binding affinity to recombinant Plasmodium falciparum HSP70-1 expressed in Escherichia coli assessed as steady state affinity by SPR analysis. In short, it runs like this:
as §1

A short description of data set [4]: Binding affinity to recombinant Plasmodium falciparum HSP70-z expressed in Escherichia coli assessed as dissociation rate constant by SPR analysis. Summed up:
as §1

The nature of data set [5]: Binding affinity to recombinant Plasmodium falciparum HSP70-z expressed in Escherichia coli assessed as steady state affinity by SPR analysis. In short, it runs like this: as §1

Structures are written as SMILES.

On to `Cc1ccc(-c2cc(-c3ccc(Cl)cc3)nc(NCCCCNc3ccnc4cc(Cl)ccc34)n2)cc1`, for which the IC50 in the data set with Plasmodium falciparum amounted to 9.49 µM.

As to `COc1ccc(-c2cc(-c3ccc(OC)cc3)nc(NCCCCNc3ccnc4cc(Cl)ccc34)n2)cc1`, in the data set with Plasmodium falciparum, the 50% inhibitory concentration (IC50) is 83 µM.

As to `C=C[C@H]1CN2CC[C@H]1C[C@H]2[C@H](O)c1ccnc2ccc(OC)cc12` [QUININE], the values for the IC50 in the data set on HEK293 and in the data set on Plasmodium falciparum were 134 µM and 0.108 µM, respectively. For the same compound, the selectivity ratio in data set [1] is 1240.

With `Cc1ccc(-c2cc(-c3ccc(Cl)cc3)nc(N3CCN(c4ccnc5cc(Cl)ccc45)CC3)n2)cc1`, the IC50 in the data set with Plasmodium falciparum is 13.1 µM.

In the case of `COc1ccc(-c2cc(-c3ccc(C)cc3)nc(NCCNc3ccnc4cc(Cl)ccc34)n2)cc1`, the IC50 in the data set on Plasmodium falciparum worked out at 4.3 µM.

Consider `COc1ccc(-c2cc(-c3ccc(OC)c(OC)c3)nc(N3CCN(c4ccnc5cc(Cl)ccc45)CC3)n2)cc1OC`, for which the “Dissociation rate constant (koff)” value is on record as 7 10^-2/s in data set [2] and 7.48 10^-2/s in data set [4]. Also, the Kd in data set [3] came to 0.0261 µM; in data set [5], 2.05 µM. In addition, the IC50 with Plasmodium falciparum was 6.17 µM.

`COc1ccc(-c2cc(-c3ccc(OC)c(OC)c3)nc(NCCCCNc3ccnc4cc(Cl)ccc34)n2)cc1`: the IC50 in the data set on Plasmodium falciparum was 2.61 µM.

As to `COc1ccc(-c2cc(-c3ccc(C)cc3)nc(NCCCNc3ccnc4cc(Cl)ccc34)n2)cc1`, the IC50 in the data set with Plasmodium falciparum stood at 2.71 µM.

As for `Oc1ccc(-c2cc(-c3ccc(O)c(O)c3)nc(NCCCCNc3ccnc4cc(Cl)ccc34)n2)cc1`, the figures for the “Dissociation rate constant (koff)” value in data set [2] and in data set [4] were 7.84 10^-2/s and 9.06 10^-2/s, respectively. Also, the Kd in data set [3] was 0.281 µM; in data set [5], 4.75 µM. The IC50 in the data set on Plasmodium falciparum is 1.62 µM.

On to `COc1ccc(-c2cc(-c3ccc(OC)cc3)nc(N3CCN(c4ccnc5cc(Cl)ccc45)CC3)n2)cc1`, for which the “Dissociation rate constant (koff)” value in data set [2] is on record as 1.32 10^-2/s; in data set [4], 8.24 10^-2/s. Besides, the Kd in data set [3] was 0.00219 µM; in data set [5], 13.7 µM. Further, the IC50 with Plasmodium falciparum was determined as 7.69 µM.

Consider `CC[C@@]1(O)C(=O)OCc2c1cc1n(c2=O)Cc2cc3ccccc3nc2-1` [CAMPTOTHECIN], for which the selectivity ratio in data set [1] was determined as 0.01.

With `CCN(CC)CCCC(C)Nc1ccnc2cc(Cl)ccc12` (centres undefined) [CHLOROQUINE], in the data set with HEK293, the IC50 came out at 101 µM.

Take `Oc1ccc(-c2cc(-c3ccc(O)cc3)nc(NCCCCNc3ccnc4cc(Cl)ccc34)n2)cc1`: the figures for the IC50 with HEK293 and with Plasmodium falciparum were 3.16 µM and 0.32 µM, respectively. Further, the selectivity ratio in data set [1] came to 9.79. Further, the figures for the “Dissociation rate constant (koff)” value in data set [2] and in data set [4] were 8.81 10^-2/s and 1.2 10^-1/s, respectively. In addition, the Kd in data set [3] turned out to be 0.0114 µM; in data set [5], 0.00443 µM.

`Clc1ccc2c(N3CCN(c4nc(-c5ccccc5)cc(-c5ccccc5)n4)CC3)ccnc2c1`: the IC50 in the data set with Plasmodium falciparum came to 7.5 µM.

Consider `Oc1ccc(-c2cc(-c3ccc(O)c(O)c3)nc(N3CCN(c4ccnc5cc(Cl)ccc45)CC3)n2)cc1`, for which the IC50 in the data set with Plasmodium falciparum is 2.66 µM.

As for `COc1ccc(-c2cc(-c3ccc(C)cc3)nc(N3CCN(c4ccnc5cc(Cl)ccc45)CC3)n2)cc1`, the IC50 with Plasmodium falciparum turned out to be 2.63 µM.

On to `COc1ccc(C(=O)/C=C/c2ccc(OC)c(OC)c2)c(O)c1`, for which, in the data set on Plasmodium falciparum, the IC50 turned out to be 3.18 µM.

With `COc1ccc(-c2cc(-c3ccc(OC)c(OC)c3)nc(N3CCN(c4ccnc5cc(Cl)ccc45)CC3)n2)cc1`, in the data set with Plasmodium falciparum, the 50% inhibitory concentration (IC50) amounted to 17.8 µM.

With `COc1ccc(/C=C/C(=O)c2ccc(O)cc2)c(O)c1`, the IC50 with Plasmodium falciparum was 0.59 µM.
